These results are taken from ChEMBL document CHEMBL1140719, “A Drosophila model to identify polyamine-drug conjugates that target the polyamine transporter in an intact epithelium” (J Med Chem, 2008).

The nature of data set [1]: Inhibition of disc eversion in Drosophila melanogaster imaginal disc cells at 18 uM. In kind it is functional. An outline of the steps: (§1)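 Larvae are Oregon-R, from eggs laid for 24 h at 25 °C on cornmeal medium with bromophenol blue. About 30 leg imaginal discs per culture are cultured 15 h at 25 °C in 1 mL minimal Robb's medium (pH 7.2) with 1 µg/mL 20-hydroxyecdysone and 18 µM compound. Spermidine at 100 µM is added as competitor where stated.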

A short description of data set [2]: Cytotoxicity against polyamine transporter deficient […] cells. The class given is ADME, cell-based. The settings on record: Cricetulus griseus.
Data set [3] is described as follows: Inhibition of PAT assessed as cytotoxicity against CHO cells. In kind it is cell-based. The settings on record: Cricetulus griseus.
Another data set relates to polyamine transporter. The experiment in a line: Ratio of IC50 for polyamine transporter deficient […] cells to IC50 for CHO cells. In kind it is cell-based, Cricetulus griseus. The settings on record: chinese hamster, polyamine transporter deficient […] cells and CHO cells; read-out: Ratio IC50. In a few lines:
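The ratio is the IC50 in the polyamine-transport-deficient CHO-MG line (MGBG-resistant after ethylmethanesulfonate mutagenesis) divided by the IC50 in parental CHO cells.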

The nature of data set [4]: Inhibition of disc eversion in Drosophila melanogaster imaginal disc cells at 18 uM in presence of spermidine. The class given is functional. In a few lines: as §1
A further data set has as its system L1210. The experiment in a line: Cytotoxicity against mouse L1210 cells. The class given is functional, cell-based.
Data set [5] is described as follows: Cytotoxicity against Drosophila melanogaster imaginal disc cells by Trypan blue exclusion test. The class given is cell-based. An outline of the steps:
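Oregon-R Drosophila melanogaster leg imaginal discs are dissected in Ringer's with 0.1% BSA and cultured 15 h at 25 °C in minimal Robb's medium (pH 7.2). The medium holds 18 µM conjugate and 1 µg/mL 20-hydroxyecdysone. Viability of noneverted disc cells is then judged by Trypan blue exclusion, with everted control discs for comparison.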

As to `NCCCCNCc1c2ccccc2cc2ccccc12`, the inhibition at 18 µM is 78.4% in data set [1] and 100% in data set [4]. The IC50 was 7.6 µM in data set [2] and 7.7 µM in data set [3]. Further, the selectivity ratio in the data set with polyamine transporter is 1.
As for `CCN(CCCNCCCN)Cc1c2ccccc2cc2ccccc12`, the inhibition at 18 µM in data set [1] stood at 88.5%; in data set [4], 100%. The IC50 was determined as 2.2 µM with L1210, 4 µM in data set [2] and 5.3 µM in data set [3]. For the same compound, the selectivity ratio in the data set on polyamine transporter is 0.8.
For `NCCCNCc1c2ccccc2cc2ccccc12`, the inhibition at 18 µM came out at 95.2% in data set [1] and 100% in data set [4]. Further, the half-inhibitory concentration (IC50) with L1210 stood at 2.2 µM; in data set [2] it was 2.4 µM; in data set [3], 2.3 µM. Further, in the data set on polyamine transporter, the selectivity ratio was found to be 1.
In turn, `CCN(CCCCNCCCCN)Cc1c2ccccc2cc2ccccc12` showed an inhibition at 18 µM in data set [1] of 5.5%. Further, inhibition in data set [2] was half-maximal at 21.9 µM (IC50). For the same compound, the selectivity ratio in the data set on polyamine transporter is 1.
As for `NCCCCNCCCNCc1c2ccccc2cc2ccccc12`, the inhibition at 18 µM came out at 7.8% in data set [1] and 9.9% in data set [4]. Moreover, the IC50 is 0.7 µM in the data set on L1210, 8.8 µM in data set [2] and 2.5 µM in data set [3]. In addition, the selectivity ratio with polyamine transporter was found to be 3.5.
On to `CCN(CCCN)Cc1c2ccccc2cc2ccccc12`, for which the inhibition at 18 µM in data set [1] stood at 75.7%; in data set [4] it was 90%. Further, the IC50 amounted to 5.1 µM in the data set on L1210, 6.6 µM in data set [2] and 7.7 µM in data set [3]. Further, the selectivity ratio with polyamine transporter was found to be 0.9.
With `NCCCCNCCCCNCc1c2ccccc2cc2ccccc12`, the inhibition at 18 µM in data set [1] came to 97.6%; in data set [4], 8.7%. In data set [5], the Activity result is reported as “Toxic”. In addition, the values for the IC50 in data set [2] and in data set [3] were 66.7 µM and 0.45 µM, respectively. In addition, the selectivity ratio with polyamine transporter stood at 148.
As for `NCCCNCCCNCc1c2ccccc2cc2ccccc12`, the inhibition at 18 µM is 85.4% in data set [1] and 100% in data set [4]. Moreover, the half-maximal inhibitory concentration (IC50) in data set [2] amounted to 3.4 µM; in data set [3], 1.9 µM. In the data set with polyamine transporter, the selectivity ratio is 1.8.
`NCCCNCCCCNCc1c2ccccc2cc2ccccc12`: the figures for the inhibition at 18 µM in data set [1] and in data set [4] were 73.9% and 23.8%, respectively. In addition, the Activity result in data set [5] is listed as “Toxic”. In addition, the IC50 with L1210 came to 0.4 µM; in data set [2] it was 9.5 µM; in data set [3] it was 0.4 µM. The selectivity ratio in the data set on polyamine transporter stood at 24.
On to `NCCCCNCCCN` [SPERMIDINE], for which 18 µM produced 4.8% inhibition in data set [1].

A word on the inhibition: it is how much of the control response was suppressed. Broadly, the IC50 is the concentration that inhibits the measured activity by half.
